Measured values: ChEMBL document CHEMBL1148311, “Synthesis of novel potent dipeptidyl peptidase IV inhibitors with enhanced chemical stability: interplay between the N-terminal amino acid alkyl side chain and the cyclopropyl group of alpha-aminoacyl-l-cis-4,5-methanoprolinenitrile-based inhibitors” (J Med Chem, 2004)
pKi: −log10 of the molar value.

Tests used:
[1] = Half-life in phosphate buffer at 39.5 C and pH 7.2; format: ADME
How it was run: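 Aqueous solution stability of the dipeptide nitriles in phosphate buffer, pH 7.2, 39.5 °C. Reaction rate followed as disappearance of starting material by reverse-phase HPLC.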

[2] = biological target: Dipeptidyl peptidase 4 (Sus scrofa, UniProt P22411); assay: In vitro inhibition of porcine Dipeptidylpeptidase IV.
Dipeptidyl peptidase 4, sequence (P22411 whole entry): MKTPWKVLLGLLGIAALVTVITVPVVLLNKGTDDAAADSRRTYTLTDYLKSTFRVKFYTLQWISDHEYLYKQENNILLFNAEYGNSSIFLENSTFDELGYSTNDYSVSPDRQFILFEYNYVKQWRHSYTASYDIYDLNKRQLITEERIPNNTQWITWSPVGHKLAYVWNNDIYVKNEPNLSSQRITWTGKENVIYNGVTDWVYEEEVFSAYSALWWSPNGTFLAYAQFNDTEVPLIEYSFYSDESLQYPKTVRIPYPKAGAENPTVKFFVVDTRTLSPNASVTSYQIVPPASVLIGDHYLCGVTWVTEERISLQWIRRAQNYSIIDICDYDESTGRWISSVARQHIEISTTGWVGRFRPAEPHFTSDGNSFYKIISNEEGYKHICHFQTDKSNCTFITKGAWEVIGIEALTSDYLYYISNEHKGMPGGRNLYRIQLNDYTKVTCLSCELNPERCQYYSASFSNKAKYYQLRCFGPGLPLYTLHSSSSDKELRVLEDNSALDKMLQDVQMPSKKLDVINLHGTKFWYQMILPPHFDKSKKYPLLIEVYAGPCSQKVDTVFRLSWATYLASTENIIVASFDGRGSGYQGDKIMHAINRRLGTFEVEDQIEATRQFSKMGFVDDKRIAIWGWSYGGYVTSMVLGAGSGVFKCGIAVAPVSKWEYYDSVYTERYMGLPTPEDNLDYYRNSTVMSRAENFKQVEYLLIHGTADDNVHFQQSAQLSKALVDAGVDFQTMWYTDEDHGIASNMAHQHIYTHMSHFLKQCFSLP

SMILES	half-life [1] [h]	pKi [2]
CC(C)(C)[C@H](N)C(=O)N1CCC[C@H]1C#N.O=C(O)C(F)(F)F	27	–
CCC(C)C(N)C(=O)N1CCC[C@H]1C#N.Cl (some centres undefined)	5	–
CCC(C)[C@H](N)C(=O)N1C(C#N)C[C@@H]2C[C@@H]21.O=C(O)C(F)(F)F (some centres undefined)	22	7.60
CCC(C)[C@H](N)C(=O)N1C[C@H]2C[C@H]2C1C#N.O=C(O)C(F)(F)F (some centres undefined)	4	7.82
CN[C@H](C(=O)N1C(C#N)C[C@@H]2C[C@@H]21)C(C)C (some centres undefined)	–	5.71
N#CC1C[C@@H]2C[C@@H]2N1C(=O)C(N)C1CCCCC1.O=C(O)C(F)(F)F (some centres undefined)	19	7.82
CC(C)(C)[C@H](N)C(=O)N1C[C@H]2C[C@H]2C1C#N.O=C(O)C(F)(F)F (some centres undefined)	4	7.85
CC1(C(N)C(=O)N2C(C#N)C[C@@H]3C[C@@H]32)CCCC1.O=C(O)C(F)(F)F (some centres undefined)	24	8.15
CC(C)[C@H](N)C(=O)N1C[C@H]2C[C@H]2C1C#N.O=C(O)C(F)(F)F (some centres undefined)	2	7.92
CC(C)[C@H](N)C(=O)N1C(C#N)C[C@H]2C[C@H]21.O=C(O)C(F)(F)F (some centres undefined)	28	7.54
N#CC1C[C@@H]2C[C@@H]2N1C(=O)C1CCCCN1 (some centres undefined)	–	5.00
CC1(C(N)C(=O)N2C(C#N)C[C@@H]3C[C@@H]32)CCCCC1 (some centres undefined)	–	8.10
CCC(C)[C@H](N)C(=O)N1CC[C@@H]2C[C@@]21C#N (some centres undefined)	–	5.12

More lines, now with the values ahead:

half-life [1] [h]	pKi [2]	SMILES
–	7.96	CC1(C(N)C(=O)N2C(C#N)C[C@@H]3C[C@@H]32)CCC1 (some centres undefined)
–	7.92	N#CC1C[C@@H]2C[C@@H]2N1C(=O)C(N)C1CCC1 (some centres undefined)
–	7.19	N#CC1C[C@@H]2C[C@@H]2N1C(=O)[C@@H](N)Cc1ccccc1 (some centres undefined)
–	5.79	CCC(C)[C@H](N)C(=O)N1C(C#N)C[C@H]2C[C@H]21 (some centres undefined)
–	8.40	N#CC1C[C@@H]2C[C@@H]2N1C(=O)C(N)C1CCCC1 (some centres undefined)
42	8.15	CC(C)(C)[C@H](N)C(=O)N1C(C#N)C[C@@H]2C[C@@H]21 (some centres undefined)
–	6.87	CSCC[C@H](N)C(=O)N1C(C#N)C[C@@H]2C[C@@H]21 (some centres undefined)
–	6.64	N#CC1C[C@@H]2C[C@@H]2N1C(=O)[C@@H](N)Cc1c[nH]c2ccccc12 (some centres undefined)
